Results reported in ChEMBL document CHEMBL5370575, “Probing the Cytotoxic Signaling Induced by Eupenifeldin in Ovarian Cancer Models” (J Nat Prod, 2023).
The source made the active and inactive calls. The calls are words filed in the database; no cut-off is given here.

Assays:
[1] = test system: OVCAR-3; test: Induction of ferroptosis in human OVCAR-3 cells at 0.001 to 10 uM in presence of ferrostatin-1 by CellTiterGlo assay; assay type: functional, cell-based; details: dose 0.001-10 µM
[2] = test system: OVCAR-8; test: Cytotoxicity against human OVCAR-8 cells assessed as inhibition of cell growth for 72 hrs by CellTiter-Blue cell viability assay; assay type: functional, cell-based
How it was run: (§1)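 5000 cells seeded in triplicate, attached overnight, then exposed for 72 h to serial concentrations in DMSO vehicle (0.05%). Viability was read by fluorometric CellTiter-Blue. IC50 in nM comes from dose–response curves relative to DMSO control. Media: OVCAR3 in RPMI1640, OVCAR5/OVCAR8 in DMEM, hFT33 in DMEM-Ham's F12 50/50, all with 10% FBS. Data are mean ± SEM, three biological replicates.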

[3] = test system: OVCAR-5; test: Cytotoxicity against human OVCAR-5 cells assessed as inhibition of cell growth for 72 hrs by CellTiter-Blue cell viability assay; assay type: functional, cell-based; details: OVCAR-5, 72 h; how it was run: as §1
[4] = test system: OVCAR-5; test: Cytostatic activity against human OVCAR-5 cells assessed as […] in colony formation at 10 nM incubated for 8 hrs measured after 2 weeks by crystal violet staining based analysis; assay type: functional, cell-based; details: time 344.0 hrs
How it was run: (§2)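 Seeded at 200 cells per dish, attached overnight, exposed 8 h to 10 nM (DMSO vehicle 0.1%), then grown 15 days in untreated growth medium. Colonies fixed with 4% paraformaldehyde, stained with 0.05% crystal violet, counted and normalised to vehicle. Mean ± SEM, three biological replicates, one-way ANOVA with Dunnett's test.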

[5] = test system: OVCAR-8; test: Cytostatic activity against human OVCAR-8 cells assessed as […] in colony formation at 10 nM incubated for 8 hrs measured after 2 weeks by crystal violet staining based analysis; assay type: functional, cell-based; details: time 344.0 hrs; how it was run: as §2
[6] = test system: OVCAR-3; test: Cytotoxicity against human OVCAR-3 cells assessed as inhibition of cell growth for 72 hrs by CellTiter-Blue cell viability assay; assay type: functional, cell-based; details: OVCAR-3, 72 h; how it was run: as §1
[7] = test system: OVCAR-3; test: Cytostatic activity against human OVCAR-3 cells assessed as […] in colony formation at 10 nM incubated for 8 hrs measured after 2 weeks by crystal violet staining based analysis; assay type: functional, cell-based; details: time 344.0 hrs; how it was run: as §2
[8] = Cytotoxicity against human FT33 cells assessed as inhibition of cell growth for 72 hrs by CellTiter-Blue cell viability assay; assay type: toxicity, cell-based; how it was run: as §1

CC(C)Oc1ccc(C(=O)Cn2ccnc2)cc1-n1c(CN2CCN(C(=O)COc3ccc(Cl)cc3)CC2)nc2ccccc2c1=O
Activity [1]: inactive

CO/C1=C\C(C)=C\[C@@H](C)[C@@H](O)[C@@H](C)C/C(C)=C/C=C/[C@H](OC)[C@@H]([C@@H](C)[C@@H](O)[C@H](C)[C@@]2(O)C[C@@H](O)[C@H](C)[C@@H](C(C)C)O2)OC1=O
Activity [2]: Active

CC(=O)O[C@H]1C(=O)[C@@]2(C)[C@H]([C@H](OC(=O)c3ccccc3)[C@]3(O)C[C@H](OC(=O)[C@H](O)[C@@H](NC(=O)c4ccccc4)c4ccccc4)C(C)=C1C3(C)C)[C@]1(OC(C)=O)CO[C@@H]1C[C@@H]2O [PACLITAXEL]
IC50 ([2]; OVCAR-8, 72 h): 6.5 nM
IC50 [3]: 3.6 nM
Activity [4]: Active
Activity [5]: Active
IC50 [6]: 2.6 nM
Activity [7]: Active
IC50 at 72 h [8]: 11 nM
